Assay results of several laboratories.
Compare with care: the assays were run in different laboratories.
Target: MAP kinase-activated protein kinase 5 (MAPKAPK5, Homo sapiens, UniProt Q8IW41)

The inhibition of `CN1CC(Oc2cnc(C#N)cc2-c2ccn3nc(NC(=O)C4CC4)cc3c2)C1` is reported as -14% (enzyme activity; inhibitor; 1 µM).
For `CNC(=O)c1cc(Oc2ccc(NC(=O)Nc3ccc(Cl)c(C(F)(F)F)c3)cc2)ccn1`, the inhibition was 18% (enzyme activity; inhibitor; 0.3 µM).
`COc1ccc(COc2ccc(Cc3cnc(N)nc3N)cc2OC)cc1` has a remaining signal of 87.5% (cell-free assay; 0.5 µM).
`COc1ccc2cc(OCC3(C(=O)O)CN(C(=O)c4ccc(F)cc4)C3)ccc2c1` gave a remaining binding of 76% (cell-free assay; competition with immobilised ligand; 1 µM).
The inhibition of `CCCS(=O)(=O)Nc1ccc(F)c(C(=O)c2c[nH]c3ncc(-c4ccc(Cl)cc4)cc23)c1F` is reported as < 10% (enzyme activity; inhibitor; 1 µM).
With `CO[C@@H](C)c1c(Nc2ccc([C@H](N(C)C(=O)C3CCS(=O)(=O)CC3)C(F)(F)F)cc2)cnc2cc(Cl)nn12` the remaining binding was 100% (cell-free assay; competition with immobilised ligand; 1 µM).
`CC(C)c1ccc(NC(=O)c2cccs2)c(-c2nc3ccccc3[nH]c2=O)c1` has an activity vs control of 106% (enzyme activity; inhibitor; 1 µM).
For `CCCCN(CCCC)C(=O)CN1C[C@H](c2cc(OC)c3c(c2)OCO3)[C@@H](C(=O)O)[C@@H]1CC(C)(C)CCC`, the remaining binding was 67.9% (cell-free assay; competition with immobilised ligand; 1 µM).
With `CC(C)(C)c1nc2c(s1)c1nc(N)ncc1c1ccc(NS(=O)(=O)c3c(F)cccc3F)c(F)c12` the remaining activity was 83% (enzyme activity; inhibitor; radiometric; 1 µM).
With `COc1cc2ncnc(Nc3ccc(Oc4ccccc4)c(C)c3C)c2cc1OC` the inhibition was -1% (enzyme activity; inhibitor; 1 µM).
With `CNCc1ccc(-c2cc(-c3nc(-c4ccc(S(=O)(=O)C(C)C)cc4)cnc3N)on2)cc1` the inhibition was 0% (enzyme activity; inhibitor; 2 µM).
With `C=CC(=O)Nc1cc(Nc2nccc(Nc3cc(Cl)c(F)cc3C(C)(C)O)n2)c(OC)cc1N1CC[C@@H](N(C)C)C1` the inhibition was 19% (enzyme activity; inhibitor; 1 µM).
`Cn1cnc(Br)c1C1=CN(c2ncnc3[nH]cnc23)CCS1` has an inhibition of 20.3% (enzyme activity; inhibitor; radiometric; 50 nM).
For `O=C1NC(=O)c2cc(Nc3ccc(F)cc3)c(Nc3ccc(F)cc3)cc21`, the remaining signal was 93.4% (cell-free assay; 0.5 µM).
`CN([C@@H]1CCc2c(CC(=O)O)c3cc(S(C)(=O)=O)ccc3n2C1)S(=O)(=O)c1ccc(F)cc1` gave a remaining binding of 100% (cell-free assay; competition with immobilised ligand; 1 µM).
`Cc1ccc(C(=O)NCc2ccsc2)cc1C#Cc1cn(C(C)C)c2ncnc(N)c12` has an activity vs control of 92% (enzyme activity; inhibitor; 1 µM).
`CC1=C(C#N)C(c2ccc3c(c2)c(NC(=O)c2ccccc2C)nn3C)C(C#N)=C(C)N1` has a remaining binding of 100% (cell-free assay; competition with immobilised ligand; 1 µM).
With `Nc1ncnc2occ(-c3ccc(NC(=O)Nc4cc(C(F)(F)F)ccc4F)cc3)c12` the remaining signal was 58% (cell-free assay; inhibitor; 20 µM).
